Type in all cases: binding
Experiment [1] concerns human katanin AAA domain variability hotspot mutant constructs (L214C, T253N, A419L, T422K etc.). Description: DSF, katanin AAA domain variability hotspot mutants. In outline: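 Human katanin constructs (AAA domain aa 171–491, or aa 111–491; WT or mutants) were expressed in E. coli Rosetta (DE3) pLysS and purified by MBP-affinity, protease tag cleavage, anion exchange and gel filtration. Protein was 8 μM in 20 mM HEPES.Na, 120 mM NaCl, 5 mM MgCl2, 1 mM TCEP, 10 mM (NH4)2SO4, pH 7.5, with SYPRO Orange. Ligand was ADP 1 mM or compound 50–500 μM, in 5% DMSO final. Tm was taken as the minimum of the first derivative of fluorescence versus temperature.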
(Differential scanning fluorimetry follows unfolding on heating by fluorescence.)

The target in experiment [2] is T1, HS-VPS4B-WT (Homo sapiens, UniProt O75351).
T1 sequence (O75351 1-444): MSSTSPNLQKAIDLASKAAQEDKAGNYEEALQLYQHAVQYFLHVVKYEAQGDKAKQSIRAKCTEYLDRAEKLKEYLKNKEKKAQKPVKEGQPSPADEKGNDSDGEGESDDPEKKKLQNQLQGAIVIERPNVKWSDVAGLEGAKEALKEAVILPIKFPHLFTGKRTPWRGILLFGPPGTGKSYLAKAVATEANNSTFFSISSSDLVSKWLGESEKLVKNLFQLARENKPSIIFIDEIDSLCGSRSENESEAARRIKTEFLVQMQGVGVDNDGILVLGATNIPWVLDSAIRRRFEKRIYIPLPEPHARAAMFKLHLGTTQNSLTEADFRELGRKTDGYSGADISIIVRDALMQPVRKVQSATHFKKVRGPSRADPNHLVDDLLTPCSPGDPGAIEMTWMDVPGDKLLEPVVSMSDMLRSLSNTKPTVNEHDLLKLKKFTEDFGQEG
The experiment in a line: DSF, HS-VPS4B-WT. The note with it: ADP 1 mM; WT and Asp-to-Cys mutant to a similar extent. A digest of the protocol:
(§1)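 FIGL1 and HS-VPS4B (WT and Asp-to-Cys mutant) were scanned at 8 μM protein, with or without ADP 1 mM, in 20 mM HEPES.Na, 120 mM NaCl, 5 mM MgCl2, 1 mM TCEP, 10 mM (NH4)2SO4, pH 7.5. Buffer contained SYPRO Orange and 5% DMSO final. Melting temperature was taken from the minimum of the first derivative of the fluorescence–temperature curve. ΔTm was relative to the no-ADP control.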

Experiment [3] deals with T2, FIGL1-WT (Homo sapiens, UniProt Q6PIW4).
T2 sequence (Q6PIW4 288-674): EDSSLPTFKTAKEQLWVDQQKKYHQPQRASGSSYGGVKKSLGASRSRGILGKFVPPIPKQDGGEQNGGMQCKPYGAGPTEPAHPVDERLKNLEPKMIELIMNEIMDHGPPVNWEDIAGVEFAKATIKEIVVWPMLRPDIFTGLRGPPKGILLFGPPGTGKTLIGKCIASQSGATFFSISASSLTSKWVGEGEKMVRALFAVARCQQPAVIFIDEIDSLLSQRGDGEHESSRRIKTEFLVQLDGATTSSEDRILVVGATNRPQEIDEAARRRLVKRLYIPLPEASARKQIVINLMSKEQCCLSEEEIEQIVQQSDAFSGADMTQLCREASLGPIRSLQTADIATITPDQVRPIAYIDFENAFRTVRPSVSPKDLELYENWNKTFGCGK
The experiment in a line: DSF, FIGL1-WT. The note with it: ADP 1 mM; WT and Asp-to-Cys mutant to a similar extent. In outline: as §1

SMILES strings stand for the structures.

As for `Nc1nc2c(-c3ccccc3)cccn2n1` [compound 1, 8-phenyl-triazolopyridine-2-amine], the “effect of mutation on compound binding (DSF)” value in experiment [1] (three of the four variability hotspot mutations, compound 500 μM) is given as “reduced compound binding”.

Consider `Nc1ncnc2c1ncn2[C@@H]1O[C@H](COP(=O)(O)OP(=O)(O)O)[C@@H](O)[C@H]1O` [ADP, adenosine 5’-diphosphate], for which the figures for the “increase in thermal stability on ADP binding” value in experiment [2] and in experiment [3] were “approximately +5 °C” and “~+3 °C”, respectively. The “shift in melting temperature (ΔTm)” value in experiment [1] (ADP 1 mM, five alleles with mutations at the variability hotspots) was “+4 to +6 °C”.

These data come from article PMC8592256 (Nature structural & molecular biology, 2021).
